Activity calls are given as the source filed them. The calls are words filed in the database; no cut-off is given here.
What was measured:
[1] = test system: HepG2; assay: Antiproliferative activity against human HepG2 cells assessed as inhibition of cell growth incubated for 24 hrs by MTT assay; assay type: functional, cell-based; settings: HepG2, 24 h
Summary of the method: (§1)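 HepG2 cells exposed to a range of concentrations for the stated times, then inhibition rate measured by MTT.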

[2] = test system: HepG2; assay: Induction of apoptosis in human HepG2 cells assessed as increase in PARP cleavage at 2.5 to 10 uM incubated for 24 hrs by Western blot analysis; assay type: functional, cell-based
Summary of the method: (§2)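 HepG2 cells treated 24 h at several concentrations; NTCP, PARP, Bax, Bcl-2 and caspase-3 detected by western blot.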

[3] = test system: HepG2; assay: Induction of apoptosis in human HepG2 cells assessed as early apoptotic cells at 2.5 uM incubated for 24 hrs by annexin -V/propidium iodide staining based flow cytometry (reference value: 2.23%); assay type: functional
[4] = test system: Hepatitis B virus; assay: Antiviral activity against hepatitis B virus infected in human HepG2.2.15 cells assessed as reduction in HBV DNA level incubated for 9 days by real time-PCR analysis; assay type: functional, organism-based
[5] = test system: HepG2; assay: Induction of apoptosis in human HepG2 cells assessed as late apoptotic cells at 2.5 uM incubated for 24 hrs by annexin -V/propidium iodide staining based flow cytometry (reference value: 4.72%); assay type: functional
[6] = test system: HepG2; assay: Induction of apoptosis in human HepG2 cells assessed as increase in caspase-3 cleavage at 2.5 to 10 uM incubated for 24 hrs by Western blot analysis; assay type: functional, cell-based; summary of the method: as §2
[7] = test system: HepG2; assay: Induction of apoptosis in human HepG2 cells assessed as late apoptotic cells at 10 uM incubated for 24 hrs by annexin -V/propidium iodide staining based flow cytometry (reference value: 4.72%); assay type: functional
[8] = test system: HepG2; assay: Induction of apoptosis in human HepG2 cells assessed as upregulation of Bax protein expression at 2.5 to 10 uM incubated for 24 hrs by Western blot analysis; assay type: functional, cell-based; summary of the method: as §2
[9] = test system: HepG2; assay: Induction of apoptosis in human HepG2 cells assessed as early apoptotic cells at 5 uM incubated for 24 hrs by annexin -V/propidium iodide staining based flow cytometry (reference value: 2.23%); assay type: functional
[10] = test system: HepG2; assay: Induction of apoptosis in human HepG2 cells assessed as downregulation of Bcl2 protein expression at 2.5 to 10 uM incubated for 24 hrs by Western blot analysis; assay type: functional, cell-based; summary of the method: as §2
[11] = test system: HepG2; assay: Antiproliferative activity against human HepG2 cells assessed as inhibition of cell growth incubated for 48 hrs by MTT assay; assay type: functional, cell-based; settings: HepG2, 48 h; summary of the method: as §1
[12] = test system: HepG2; assay: Antiproliferative activity against human HepG2 cells assessed as inhibition of cell growth incubated for 72 hrs by MTT assay; assay type: functional, cell-based; settings: HepG2, 72 h; summary of the method: as §1
[13] = test system: Hepatitis B virus; assay: Antiviral activity against hepatitis B virus infected in human HepG2.2.15 cells assessed as reduction in HBeAg secretion at 5 uM incubated for 9 days by ELISA (reference value: 25.13 +/- 1.93 ng/ml); assay type: functional
[14] = test system: Hepatitis B virus; assay: Antiviral activity against hepatitis B virus infected in human HepG2.2.15 cells assessed as HBsAg secretion at 5 uM incubated for 9 days by ELISA (reference value: 8.41+/- 0.54 ng/ml); assay type: functional
[15] = test system: HepG2; assay: Induction of cell morphological changes in human HepG2 cells assessed as condensed chromatin at 2.5 to 10 uM incubated for 24 hrs by Hoechst 33258 staining based fluorescence microscopy; assay type: functional
Summary of the method: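 HepG2 cells treated 24 h at several concentrations, stained with Hoechst 33258, chromatin morphology examined by fluorescence microscopy.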

[16] = test system: HepG2; assay: Induction of apoptosis in human HepG2 cells assessed as early apoptotic cells at 10 uM incubated for 24 hrs by annexin -V/propidium iodide staining based flow cytometry (reference value: 2.23%); assay type: functional
[17] = test system: HepG2; assay: Inhibition of NTCP protein expression in human HepG2 cells at 2.5 to 10 uM incubated for 24 hrs by western blot analysis; assay type: functional, cell-based; summary of the method: as §2
[18] = test system: HepG2; assay: Induction of apoptosis in human HepG2 cells assessed as late apoptotic cells at 5 uM incubated for 24 hrs by annexin -V/propidium iodide staining based flow cytometry (reference value: 4.72%); assay type: functional
[19] = target: T1, Hepatic sodium/bile acid cotransporter (Homo sapiens, UniProt Q14973); assay: Inhibition of human recombinant NTCP expressed in CHO cells assessed as reduction in [3H]taurocholate uptake incubated for 2 mins by scintillation counting method; assay type: cell-based
T1 sequence (Q14973 whole entry): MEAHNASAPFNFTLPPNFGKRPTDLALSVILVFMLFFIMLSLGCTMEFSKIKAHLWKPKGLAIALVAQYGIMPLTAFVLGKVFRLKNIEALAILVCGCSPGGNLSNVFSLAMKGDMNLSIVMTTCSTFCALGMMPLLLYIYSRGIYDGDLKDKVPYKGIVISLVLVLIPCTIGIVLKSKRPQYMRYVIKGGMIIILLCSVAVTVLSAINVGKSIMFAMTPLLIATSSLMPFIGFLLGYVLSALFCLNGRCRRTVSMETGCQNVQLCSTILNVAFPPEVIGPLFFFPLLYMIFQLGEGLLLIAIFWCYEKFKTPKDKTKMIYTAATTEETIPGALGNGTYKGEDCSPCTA

[20] = target: T1, Hepatic sodium/bile acid cotransporter; assay: Inhibition of human recombinant NTCP expressed in CHO cells assessed as reduction in [3H]taurocholate uptake preincubated for 1 hr by radioactive scintillation counting method; assay type: cell-based
[21] = target: T1, Hepatic sodium/bile acid cotransporter; assay: Inhibition of NTCP in human hepatocytes; assay type: cell-based
[22] = target: T1, Hepatic sodium/bile acid cotransporter; assay: Inhibition of NTCP in human hepatocytes assessed as reduction in Na+-dependent [3H]taurocholate uptake measured at 45s following compound addition by liquid scintillation counting method; assay type: cell-based

Row | IC50 [1] [µM] | Structure (SMILES) | Activity [13] [ng/mL] | Activity [14] [ng/mL] | other results
1 | 2.8 | Cc1ccc(C(=O)NCC(=O)N/N=C/c2ccccc2OCc2cc3c(cc2Cl)OCO3)cc1 | 7.43 | 1.93 | Activity [2]: Active; Activity [3]: 4.73%; inhibition [4]: Active; Activity [5]: 15.33%; Activity [6]: Active; Activity [7]: 30.48%; Activity [8]: Active; Activity [9]: 5.39%; Activity [10]: Active; IC50 [11]: 1.2 µM; IC50 [12]: 0.9 µM; Activity [15]: Active; Activity [16]: 5.99%; inhibition [17]: Active; Activity [18]: 21.66%
2 | 32.9 | C[C@]1(C(=O)NCCOc2ccc(C3CCCCC3)cc2)CO[C@@H](c2ccccc2)OC1 |  |  | 
3 | 25.4 | Cc1sc(NC(=O)CCn2cnc3ccccc3c2=O)nc1-c1ccc(Cl)cc1 |  |  | 
4 | 24.9 | O=C(CNC(=O)c1ccc(F)cc1)N/N=C/c1ccccc1OCc1ccccc1Cl | 14.53 | 5.03 | 
5 | > 50 | O=C(CNC(=O)c1ccc(-c2ccccc2)cc1)N/N=C/c1ccccc1OCc1cc2c(cc1Cl)OCO2 | 24.07 | 7.72 | 
6 | 17.1 | O=C(CNC(=O)c1ccc(F)cc1)N/N=C/c1ccccc1OCc1cc2c(cc1Cl)OCO2 | 11.84 | 3.98 | 
7 | 3.1 | O=C(CNC(=O)c1cccnc1Cl)N/N=C/c1cccc(OCc2ccccc2Cl)c1 | 6.43 | 2.05 | inhibition [4]: Active
8 | > 50 | O=C(CNC(=O)c1ccc(-c2ccccc2)cc1)N/N=C/c1ccc(OCc2cc3c(cc2Cl)OCO3)cc1 | 23.8 | 7.66 | 
9 | 13.4 | Cc1ccc(C(=O)NCC(=O)N/N=C/c2ccccc2OCc2ccccc2Cl)cc1 | 15.01 | 3.95 | 
10 | 14.9 | Cc1ccc(C(=O)NCC(=O)N/N=C/c2ccc(OCc3cc4c(cc3Cl)OCO4)cc2)cc1 | 11.47 | 3.91 | 
11 | 15.7 | COc1ccc(/C=N/NC(=O)CNC(=O)c2ccc(F)cc2)c(OCc2ccccc2Cl)c1 | 13.07 | 4.23 | 
12 | > 50 | CCN(CC)c1ccc(/C=N/NC(=O)CNC(=O)c2ccc(C)cc2)c(OCc2ccccc2Cl)c1 | 24.55 | 8.37 | 
13 | > 50 | COc1ccc(COc2ccccc2/C=N/NC(=O)CNC(=O)c2ccc(C)cc2)cc1 | 23.04 | 7.66 | 
14 |  | CC(C)n1c(/C=C/C(O)CC(O)CC(=O)O)c(-c2ccc(F)cc2)c2ccccc21 (stereo unspecified) [FLUVASTATIN] |  |  | IC50 [19]: 40 µM
15 | > 50 | Cc1ccc(C(=O)NCC(=O)N/N=C/c2ccccc2OCc2ccc(C#N)cc2)cc1 | 25.25 | 8.25 | 
16 | > 50 | COc1ccc(/C=N/NC(=O)CNC(=O)c2ccc(C#N)cc2)c(OCc2ccccc2Cl)c1 | 25.47 | 8.29 | 
17 | 4.7 | O=C(CNC(=O)c1cccnc1Cl)N/N=C/c1ccc(OCc2ccccc2Cl)cc1 | 7.36 | 2.48 | inhibition [4]: Active
18 | 23.4 | Cc1cccc(CSCCNC(=O)CN(c2cccc(C(F)(F)F)c2)S(C)(=O)=O)c1 |  |  | 
19 | 53.2 | Cc1cc(C)cc(OCC(=O)NCCNC(=O)COc2cc(C)cc(C)c2)c1 |  |  | 

Row | IC50 [1] [µM] | Structure (SMILES) | Activity [13] [ng/mL] | Activity [14] [ng/mL] | other results
20 | 16.9 | O=C(CNC(=O)c1cccnc1Cl)N/N=C/c1ccccc1OCc1ccccc1Cl | 12.55 | 4.08 | 
21 | 35.7 | C[C@H](NC(=O)COc1ccc(S(=O)(=O)N[C@H](C)c2ccccc2)cc1)c1ccccc1 |  |  | 
22 |  | CCCNS(=O)(=O)Nc1ncnc(OCCOc2ncc(Br)cn2)c1-c1ccc(Br)cc1 |  |  | IC50 [20]: 10 µM
23 |  | Cc1cc(OCCCS(C)(=O)=O)cc(C)c1-c1cccc(COc2ccc3c(c2)OC[C@H]3CC(=O)O)c1 |  |  | IC50 [21]: 2 µM
24 | > 50 | N#Cc1ccc(C(=O)NCC(=O)N/N=C/c2ccccc2OCc2ccccc2Cl)cc1 | 25.22 | 8.33 | 
25 | > 50 | O=C(CNC(=O)c1cccnc1Cl)N/N=C/c1ccccc1OCc1cc2c(cc1Cl)OCO2 | 25.47 | 8.39 | 
26 | > 50 | O=C(CNC(=O)c1ccc(-c2ccccc2)cc1)N/N=C/c1ccccc1OCc1ccccc1Cl | 24.88 | 8.31 | 
27 | 26.4 | O=C(COc1ccc(Cl)cc1)NCc1ccc(CNC(=O)COc2ccc(Cl)cc2)cc1 |  |  | 
28 |  | C[C@H](Cn1cnc2c(N)ncnc21)OCP(=O)(O)O [TENOFOVIR ANHYDROUS] | 5.6 | 1.72 | 
29 | > 50 | COc1ccc(/C=N/NC(=O)CNC(=O)c2ccc(C)cc2)c(OCc2ccccc2Cl)c1 | 23.53 | 7.94 | 
30 | 28.1 | Cc1ccc(C(=O)NCC(=O)N/N=C/c2ccc(OCc3ccccc3Cl)cc2)cc1 | 14.29 | 4.83 | 
31 | > 50 | CCN(CC)c1ccc(/C=N/NC(=O)CNC(=O)c2ccc(C#N)cc2)c(OCc2ccccc2Cl)c1 | 24.86 | 8.17 | 
32 | > 50 | CCN(CC)c1ccc(/C=N/NC(=O)CNC(=O)c2ccc(F)cc2)c(OCc2ccccc2Cl)c1 | 24.34 | 8.04 | 
33 |  | COc1ccccc1Oc1c(NS(=O)(=O)c2ccc(C(C)(C)C)cc2)nc(-c2ncccn2)nc1OCCO [BOSENTAN] |  |  | IC50 [22]: 30 µM
34 | 18.6 | Cc1ccccc1OCC(=O)N/N=C/c1cccc(OCc2ccccc2)c1 |  |  | 
35 | 47.5 | Cc1ccc(C(=O)NCC(=O)N/N=C/c2cccc(OCc3ccccc3Cl)c2)cc1 | 18.09 | 5.74 | 
36 | 10.1 | O=C(CNC(=O)c1cccnc1)N/N=C/c1ccc(OCc2cc3c(cc2Cl)OCO3)cc1 | 11.45 | 3.71 | 
37 | > 50 | Cc1ccc(C(=O)NCC(=O)N/N=C/c2ccccc2OCc2ccc(Cl)cc2)cc1 | 22.99 | 7.79 | 

Row | Structure (SMILES) | IC50 [1] [µM] | Activity [13] [ng/mL] | Activity [14] [ng/mL] | other results
38 | O=C1CC(c2ccccc2)CC(=O)C1=CNCCN1CCN(C(=O)Cc2ccccc2)CC1 (stereo unspecified) | 70.2 |  |  | 

Source: ChEMBL document CHEMBL4396941, “Design, synthesis and biological evaluation of benzamide derivatives as novel NTCP inhibitors that induce apoptosis in HepG2 cells” (Bioorg Med Chem Lett, 2019)
